Results from ChEMBL document CHEMBL4732185, “Synthesis, biological evaluation and structure-activity relationship of novel dichloroacetophenones targeting pyruvate dehydrogenase kinases with potent anticancer activity” (Eur J Med Chem, 2021).
The source made the active and inactive calls. The calls are words filed in the database; no cut-off is given here.

How the values were obtained:
MCF7 = assay: Antiproliferative activity against human MCF7 cells assessed as growth inhibition at 10 uM after 72 hrs by MTT assay relative to control; format: functional; settings: read-out: GI
How it was run: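 Single-concentration MTT screen on MCF-7 and A549 cells grown in DMEM + 10% FBS. Cells at 3000–6000/well, cultured overnight, then given compound in buffer with 1% DMSO for 72 h. MTT (0.5 mg/mL) added for 4 h, formazan dissolved in DMSO, A570 read. Percent inhibition reported as the average ± S.D. of three independent measurements.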

A-375 [1] = assay: Antitumour activity against human A375 cells xenografted with mouse assessed as tumour growth inhibition at 5 mg/kg, im administered once per three days for 21 days; format: functional, organism-based; settings: time 21.0 day
How it was run: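 Xenograft model. A375 cells harvested at 80% confluence with trypsin/EDTA, resuspended in serum-free DMEM and injected subcutaneously into the right flank of mice. Once tumours were visible (about 7 days), mice were randomised to vehicle or 5 mg/kg groups, n = 4, dosed by intramuscular injection once every three days. Tumour growth and body weight followed; tumours harvested and weighed at 21 days.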

A-375 [2] = assay: Induction of apoptosis in human A375 cells assessed as late apoptotic cells at 5 uM after 24 hrs by annexinV-FITC/propidium iodide staining based flow cytometric analysis (reference value: 0.63%); format: functional

## CC(C)(CO)c1ccc(Nc2ccc(C(=O)C(Cl)Cl)cc2[N+](=O)[O-])cc1
MCF7
  inhibition of growth at 10 µM: 95.3%
A-375 [1]
  Activity: Active
A-375 [2]
  Activity: 19.11%
